Experimental data: ChEMBL document CHEMBL1150391, “Pyridinium cationic-dimer antimalarials, unlike chloroquine, act selectively between the schizont stage and the ring stage of Plasmodium falciparum” (Bioorg Med Chem, 2008)
Calls of active or inactive are those of the source. No cut-off for these calls is given here.

Tests used:
FM3A = assay: Cytotoxicity against mouse FM3A cells assessed as inhibition of increase in cell density after 48 hrs; format: cell-based
Outline: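 Mouse mammary tumor FM3A (subclone F28-7) cells kept in suspension in ES medium with 2% heat-inactivated FBS, seeded at 5 × 10⁴ cells/mL, compounds added in DMSO. 48 h, 37 °C, 5% CO2; cells counted microscopically. Duplicate wells, mean of three experiments; IC50 is the concentration giving 50% inhibition of cell-density increase versus control.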

Plasmodium falciparum [1] = assay: Antimalarial activity as reduced parasitaemia after 72 hrs against chloroquine-sensitive Plasmodium falciparum FCR3 in human erythrocytes by Diff-Quick stain; format: functional, organism-based; conditions: FCR3, 72 h
Outline: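 FCR-3 grown in type A human RBCs (5% hematocrit stock culture) in RPMI 1640 with HEPES, NaHCO3, gentamicin and 10% heat-inactivated type A human serum. Assay: 0.3% parasitemia, 3% final hematocrit, DMSO compound dilutions; 72 h, 37 °C, 5% CO2/5% O2/90% N2. Parasitemia read from Diff-Quik thin films. Duplicate wells, mean of three experiments; IC50 taken from the growth-inhibition curve.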

Plasmodium falciparum [2] = assay: Antimalarial activity as synchronized middle trophozoites of chloroquine-sensitive Plasmodium falciparum FCR3 in human erythrocytes at 5 uL by Diff-Quick stain; format: functional, organism-based
Outline: (§1)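 Cultures synchronized twice with 5% D-sorbitol 40 h apart (>80% rings); stage checked microscopically before dosing. Compound added at ring, middle trophozoite, late trophozoite or schizont stage; 5% erythrocytes, about 1.0% parasitemia, compound in 0.1% DMSO at 100 times the IC50. 48 h, 37 °C; medium and compound renewed at 24 h. Infection ratio counted per at least 2000 erythrocytes in Diff-Quik films every 6 h; duplicate, versus compound-free control.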

Plasmodium falciparum [3] = assay: Antimalarial activity as synchronized ring-stage of chloroquine-sensitive Plasmodium falciparum FCR3 infected human erythrocytes at 5 uL by Diff-Quick stain; format: functional, organism-based; outline: as §1
Plasmodium falciparum [4] = assay: Antimalarial activity as synchronized late trophozoites of chloroquine-sensitive Plasmodium falciparum FCR3 in human erythrocytes at 5 uL by Diff-Quick stain; format: functional, organism-based; outline: as §1
Plasmodium falciparum [5] = assay: Antimalarial activity as synchronized schizonts of chloroquine-sensitive Plasmodium falciparum FCR3 in human erythrocytes at 5 uL by Diff-Quick stain; format: functional, organism-based; outline: as §1

Row | SMILES | EC50 (Plasmodium falciparum [1]) | EC50 (FM3A) | Activity (Plasmodium falciparum [2]) | Activity (Plasmodium falciparum [3]) | Activity (Plasmodium falciparum [4]) | Activity (Plasmodium falciparum [5])
1 | O=C(Nc1ccc(C(F)(F)F)cc1)c1cc[n+](CCCCCCCCCC[n+]2ccc(C(=O)Nc3ccc(C(F)(F)F)cc3)cc2)cc1 | 33 nM | 5180 nM | – | – | – | –
2 | O=C(Nc1ccc([N+](=O)[O-])cc1)c1cc[n+](CCCCCCCCCC[n+]2ccc(C(=O)Nc3ccc([N+](=O)[O-])cc3)cc2)cc1 | 74 nM | 5990 nM | – | – | – | –
3 | O=C(Nc1ccccc1)c1cc[n+](CCCCCCCCCC[n+]2ccc(C(=O)Nc3ccccc3)cc2)cc1 | 29 nM | 42800 nM | inactive | inactive | inactive | Active
4 | CCCCNC(=O)c1cc[n+](CCCCCCCCCCCC[n+]2ccc(C(=O)NCCCC)cc2)cc1 | 100 nM | 52900 nM | – | – | – | –
5 | CCCCCCNC(=O)c1cc[n+](CCCCCCCCCC[n+]2ccc(C(=O)NCCCCCC)cc2)cc1 | 5 nM | 10500 nM | inactive | inactive | inactive | Active

Further lines, with some results ahead:

Row | EC50 (Plasmodium falciparum [1]) | SMILES | EC50 (FM3A) | Activity (Plasmodium falciparum [2]) | Activity (Plasmodium falciparum [3]) | Activity (Plasmodium falciparum [4]) | Activity (Plasmodium falciparum [5])
6 | 12 nM | O=C(Nc1ccc(I)cc1)c1cc[n+](CCCCCCCCCC[n+]2ccc(C(=O)Nc3ccc(I)cc3)cc2)cc1 | 1420 nM | – | – | – | –
7 | 8 nM | O=C(Nc1ccc(Cl)cc1)c1cc[n+](CCCCCCCCCC[n+]2ccc(C(=O)Nc3ccc(Cl)cc3)cc2)cc1 | 1890 nM | – | – | – | –
8 | 21 nM | O=C(Nc1ccc(F)cc1)c1cc[n+](CCCCCCCCCC[n+]2ccc(C(=O)Nc3ccc(F)cc3)cc2)cc1 | 27800 nM | – | – | – | –
9 | 15 nM | O=C(Nc1ccc(Br)cc1)c1cc[n+](CCCCCCCCCC[n+]2ccc(C(=O)Nc3ccc(Br)cc3)cc2)cc1 | 1390 nM | – | – | – | –
10 | 39 nM | Cc1ccc(NC(=O)c2cc[n+](CCCCCCCCCC[n+]3ccc(C(=O)Nc4ccc(C)cc4)cc3)cc2)cc1 | 25600 nM | – | – | – | –
11 | 35 nM | N#Cc1ccc(NC(=O)c2cc[n+](CCCCCCCCCC[n+]3ccc(C(=O)Nc4ccc(C#N)cc4)cc3)cc2)cc1 | 42400 nM | – | – | – | –
